From ChEMBL document CHEMBL5058577, “EUbOPEN Chemogenomics Library 2 (Multiplex)” (2022)

System: HEK-293T
Test: Multiplex assay against HEK293T
Type: toxicity, cell-based
Conditions: human
Outline: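 Cells stained live at seeding with Hoechst33342, BioTracker Green Microtubule Cytoskeleton Dye, MitoTracker Red and Annexin V Alexa Fluor 680 were imaged on a CQ1 microscope at 37°C and 5% CO2 after compound addition. Their classification by CellPathfinder machine-learning gating ran from Hoechst high-intensity objects versus normal cells, to healthy, pyknosed or fragmented nuclei among normal cells, to mitotic or apoptotic among pyknosed cells. Tubulin, mitochondrial-mass and membrane-permeability phenotypes are per cents of healthy-nucleus cells.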

[1] = 12 h, 1 µM, compound concentration 1 uM, replicate 1
[2] = 12 h, 1 µM, compound concentration 1 uM, replicate 2
[3] = 12 h, 10 µM, compound concentration 10 uM, replicate 1
[4] = 12 h, 10 µM, compound concentration 10 uM, replicate 2
[5] = 24 h, 1 µM, compound concentration 1 uM, replicate 1
[6] = 24 h, 1 µM, compound concentration 1 uM, replicate 2
[7] = 24 h, 10 µM, compound concentration 10 uM, replicate 1
[8] = 24 h, 10 µM, compound concentration 10 uM, replicate 2
[9] = 48 h, 1 µM, compound concentration 1 uM, replicate 1
[10] = 48 h, 1 µM, compound concentration 1 uM, replicate 2
[11] = 48 h, 10 µM, compound concentration 10 uM, replicate 1
[12] = 48 h, 10 µM, compound concentration 10 uM, replicate 2

CN1CCN2c3ncccc3Cc3ccccc3C2C1 (stereo unspecified) [MIRTAZAPINE]
Population Apoptotic (%) [1]: 58% | Population Fragmented Nuclei (%) [1]: 4% | Population Healthy Nuclei (%) [1]: 88% | Population Hoechst High Intensity Objects (%) [1]: 5% | Population Membrane Permeable-Phenotype (%) [1]: 0% | Population Mitochondria Different-Phenotype (%) [1]: 41% | Population Mitotic Cells (%) [1]: 41% | Population Normal (%) [1]: 94% | Population Pyknosed Nuclei (%) [1]: 7% | Population Tubulin-Different-Phenotype (%) [1]: 22% | Total Cell Count [1]: 402 | Population Apoptotic (%) [2]: 51% | Population Fragmented Nuclei (%) [2]: 3% | Population Healthy Nuclei (%) [2]: 79% | Population Hoechst High Intensity Objects (%) [2]: 7% | Population Mitochondria Different-Phenotype (%) [2]: 68% | Population Mitotic Cells (%) [2]: 48% | Population Normal (%) [2]: 92% | Population Pyknosed Nuclei (%) [2]: 17% | Population Tubulin-Different-Phenotype (%) [2]: 21% | Total Cell Count [2]: 329 | Population Apoptotic (%) [3]: 45% | Population Fragmented Nuclei (%) [3]: 9% | Population Healthy Nuclei (%) [3]: 75% | Population Hoechst High Intensity Objects (%) [3]: 6% | Population Membrane Permeable-Phenotype (%) [3]: 0% | Population Mitochondria Different-Phenotype (%) [3]: 49% | Population Mitotic Cells (%) [3]: 54% | Population Normal (%) [3]: 93% | Population Pyknosed Nuclei (%) [3]: 15% | Population Tubulin-Different-Phenotype (%) [3]: 43% | Total Cell Count [3]: 228 | Population Apoptotic (%) [4]: 47% | Population Fragmented Nuclei (%) [4]: 5% | Population Healthy Nuclei (%) [4]: 79% | Population Membrane Permeable-Phenotype (%) [4]: 1% | Population Mitochondria Different-Phenotype (%) [4]: 64% | Population Mitotic Cells (%) [4]: 52% | Population Tubulin-Different-Phenotype (%) [4]: 36% | Total Cell Count [4]: 240 | Population Apoptotic (%) [5]: 33% | Population Fragmented Nuclei (%) [5]: 9% | Population Healthy Nuclei (%) [5]: 80% | Population Hoechst High Intensity Objects (%) [5]: 3% | Population Membrane Permeable-Phenotype (%) [5]: 0% | Population Mitochondria Different-Phenotype (%) [5]: 35% | Population Mitotic Cells (%) [5]: 66% | Population Normal (%) [5]: 97% | Population Pyknosed Nuclei (%) [5]: 10% | Population Tubulin-Different-Phenotype (%) [5]: 18% | Total Cell Count [5]: 601 | Population Apoptotic (%) [6]: 42% | Population Fragmented Nuclei (%) [6]: 6% | Population Healthy Nuclei (%) [6]: 79% | Population Hoechst High Intensity Objects (%) [6]: 6% | Population Mitochondria Different-Phenotype (%) [6]: 47% | Population Mitotic Cells (%) [6]: 57% | Population Normal (%) [6]: 93% | Population Pyknosed Nuclei (%) [6]: 14% | Population Tubulin-Different-Phenotype (%) [6]: 17% | Total Cell Count [6]: 373 | Population Apoptotic (%) [7]: 44% | Population Fragmented Nuclei (%) [7]: 9% | Population Healthy Nuclei (%) [7]: 78% | Population Hoechst High Intensity Objects (%) [7]: 3% | Population Membrane Permeable-Phenotype (%) [7]: 0% | Population Mitochondria Different-Phenotype (%) [7]: 40% | Population Mitotic Cells (%) [7]: 55% | Population Normal (%) [7]: 96% | Population Pyknosed Nuclei (%) [7]: 12% | Population Tubulin-Different-Phenotype (%) [7]: 28% | Total Cell Count [7]: 274 | Population Apoptotic (%) [8]: 32% | Population Fragmented Nuclei (%) [8]: 5% | Population Healthy Nuclei (%) [8]: 80% | Population Hoechst High Intensity Objects (%) [8]: 5% | Population Mitochondria Different-Phenotype (%) [8]: 44% | Population Mitotic Cells (%) [8]: 67% | Population Normal (%) [8]: 94% | Population Pyknosed Nuclei (%) [8]: 13% | Population Tubulin-Different-Phenotype (%) [8]: 18% | Total Cell Count [8]: 314 | Population Apoptotic (%) [9]: 23% | Population Fragmented Nuclei (%) [9]: 11% | Population Healthy Nuclei (%) [9]: 82% | Population Hoechst High Intensity Objects (%) [9]: 2% | Population Membrane Permeable-Phenotype (%) [9]: 1% | Population Mitochondria Different-Phenotype (%) [9]: 19% | Population Mitotic Cells (%) [9]: 76% | Population Normal (%) [9]: 97% | Population Pyknosed Nuclei (%) [9]: 6% | Population Tubulin-Different-Phenotype (%) [9]: 13% | Total Cell Count [9]: 885 | Population Apoptotic (%) [10]: 44% | Population Fragmented Nuclei (%) [10]: 13% | Population Healthy Nuclei (%) [10]: 80% | Population Hoechst High Intensity Objects (%) [10]: 3% | Population Membrane Permeable-Phenotype (%) [10]: 0% | Population Mitochondria Different-Phenotype (%) [10]: 21% | Population Mitotic Cells (%) [10]: 55% | Population Normal (%) [10]: 96% | Population Tubulin-Different-Phenotype (%) [10]: 9% | Total Cell Count [10]: 562 | Population Apoptotic (%) [11]: 31% | Population Fragmented Nuclei (%) [11]: 14% | Population Healthy Nuclei (%) [11]: 74% | Population Hoechst High Intensity Objects (%) [11]: 2% | Population Membrane Permeable-Phenotype (%) [11]: 0% | Population Mitochondria Different-Phenotype (%) [11]: 36% | Population Mitotic Cells (%) [11]: 68% | Population Normal (%) [11]: 97% | Population Pyknosed Nuclei (%) [11]: 10% | Population Tubulin-Different-Phenotype (%) [11]: 20% | Total Cell Count [11]: 390 | Population Apoptotic (%) [12]: 30% | Population Fragmented Nuclei (%) [12]: 11% | Population Healthy Nuclei (%) [12]: 81% | Population Hoechst High Intensity Objects (%) [12]: 3% | Population Mitochondria Different-Phenotype (%) [12]: 30% | Population Mitotic Cells (%) [12]: 69% | Population Normal (%) [12]: 96% | Population Pyknosed Nuclei (%) [12]: 7% | Population Tubulin-Different-Phenotype (%) [12]: 12% | Total Cell Count [12]: 521

CCNC1(C(N)=O)CCN(c2ncnc3c2nc(-c2ccccc2Cl)n3-c2ccc(Cl)cc2)CC1 [OTENABANT]
Population Apoptotic (%) [1]: 51% | Population Fragmented Nuclei (%) [1]: 8% | Population Healthy Nuclei (%) [1]: 80% | Population Hoechst High Intensity Objects (%) [1]: 10% | Population Membrane Permeable-Phenotype (%) [1]: 0% | Population Mitochondria Different-Phenotype (%) [1]: 48% | Population Mitotic Cells (%) [1]: 48% | Population Normal (%) [1]: 89% | Population Pyknosed Nuclei (%) [1]: 10% | Population Tubulin-Different-Phenotype (%) [1]: 52% | Total Cell Count [1]: 401 | Population Apoptotic (%) [2]: 58% | Population Healthy Nuclei (%) [2]: 76% | Population Hoechst High Intensity Objects (%) [2]: 6% | Population Mitochondria Different-Phenotype (%) [2]: 66% | Population Mitotic Cells (%) [2]: 41% | Population Normal (%) [2]: 93% | Population Pyknosed Nuclei (%) [2]: 15% | Population Tubulin-Different-Phenotype (%) [2]: 44% | Total Cell Count [2]: 333 | Population Apoptotic (%) [3]: 46% | Population Fragmented Nuclei (%) [3]: 3% | Population Healthy Nuclei (%) [3]: 74% | Population Hoechst High Intensity Objects (%) [3]: 16% | Population Membrane Permeable-Phenotype (%) [3]: 0% | Population Mitochondria Different-Phenotype (%) [3]: 82% | Population Mitotic Cells (%) [3]: 53% | Population Normal (%) [3]: 83% | Population Pyknosed Nuclei (%) [3]: 22% | Population Tubulin-Different-Phenotype (%) [3]: 50% | Total Cell Count [3]: 381 | Population Apoptotic (%) [4]: 63% | Population Fragmented Nuclei (%) [4]: 4% | Population Healthy Nuclei (%) [4]: 67% | Population Hoechst High Intensity Objects (%) [4]: 9% | Population Mitochondria Different-Phenotype (%) [4]: 96% | Population Mitotic Cells (%) [4]: 36% | Population Normal (%) [4]: 90% | Population Pyknosed Nuclei (%) [4]: 27% | Population Tubulin-Different-Phenotype (%) [4]: 43% | Total Cell Count [4]: 251 | Population Apoptotic (%) [5]: 49% | Population Fragmented Nuclei (%) [5]: 8% | Population Healthy Nuclei (%) [5]: 80% | Population Hoechst High Intensity Objects (%) [5]: 5% | Population Membrane Permeable-Phenotype (%) [5]: 0% | Population Mitochondria Different-Phenotype (%) [5]: 43% | Population Mitotic Cells (%) [5]: 50% | Population Normal (%) [5]: 94% | Population Pyknosed Nuclei (%) [5]: 11% | Population Tubulin-Different-Phenotype (%) [5]: 44% | Total Cell Count [5]: 474 | Population Apoptotic (%) [6]: 40% | Population Fragmented Nuclei (%) [6]: 12% | Population Healthy Nuclei (%) [6]: 75% | Population Mitochondria Different-Phenotype (%) [6]: 47% | Population Mitotic Cells (%) [6]: 59% | Population Tubulin-Different-Phenotype (%) [6]: 41% | Total Cell Count [6]: 442 | Population Apoptotic (%) [7]: 40% | Population Fragmented Nuclei (%) [7]: 8% | Population Healthy Nuclei (%) [7]: 71% | Population Hoechst High Intensity Objects (%) [7]: 17% | Population Membrane Permeable-Phenotype (%) [7]: 1% | Population Mitochondria Different-Phenotype (%) [7]: 79% | Population Mitotic Cells (%) [7]: 59% | Population Normal (%) [7]: 82% | Population Pyknosed Nuclei (%) [7]: 19% | Population Tubulin-Different-Phenotype (%) [7]: 56% | Total Cell Count [7]: 452 | Population Apoptotic (%) [8]: 64% | Population Fragmented Nuclei (%) [8]: 6% | Population Healthy Nuclei (%) [8]: 77% | Population Hoechst High Intensity Objects (%) [8]: 13% | Population Membrane Permeable-Phenotype (%) [8]: 0% | Population Mitochondria Different-Phenotype (%) [8]: 95% | Population Mitotic Cells (%) [8]: 35% | Population Normal (%) [8]: 86% | Population Pyknosed Nuclei (%) [8]: 15% | Population Tubulin-Different-Phenotype (%) [8]: 53% | Total Cell Count [8]: 283 | Population Apoptotic (%) [9]: 34% | Population Fragmented Nuclei (%) [9]: 12% | Population Healthy Nuclei (%) [9]: 78% | Population Hoechst High Intensity Objects (%) [9]: 4% | Population Membrane Permeable-Phenotype (%) [9]: 1% | Population Mitochondria Different-Phenotype (%) [9]: 29% | Population Mitotic Cells (%) [9]: 65% | Population Normal (%) [9]: 95% | Population Pyknosed Nuclei (%) [9]: 9% | Population Tubulin-Different-Phenotype (%) [9]: 30% | Total Cell Count [9]: 766 | Population Apoptotic (%) [10]: 32% | Population Fragmented Nuclei (%) [10]: 8% | Population Healthy Nuclei (%) [10]: 82% | Population Membrane Permeable-Phenotype (%) [10]: 0% | Population Mitochondria Different-Phenotype (%) [10]: 30% | Population Mitotic Cells (%) [10]: 68% | Population Pyknosed Nuclei (%) [10]: 8% | Total Cell Count [10]: 604 | Population Apoptotic (%) [11]: 52% | Population Fragmented Nuclei (%) [11]: 13% | Population Healthy Nuclei (%) [11]: 71% | Population Hoechst High Intensity Objects (%) [11]: 16% | Population Membrane Permeable-Phenotype (%) [11]: 2% | Population Mitochondria Different-Phenotype (%) [11]: 78% | Population Mitotic Cells (%) [11]: 47% | Population Normal (%) [11]: 83% | Population Pyknosed Nuclei (%) [11]: 15% | Population Tubulin-Different-Phenotype (%) [11]: 66% | Total Cell Count [11]: 560 | Population Apoptotic (%) [12]: 70% | Population Fragmented Nuclei (%) [12]: 10% | Population Healthy Nuclei (%) [12]: 77% | Population Hoechst High Intensity Objects (%) [12]: 14% | Population Membrane Permeable-Phenotype (%) [12]: 0% | Population Mitochondria Different-Phenotype (%) [12]: 89% | Population Mitotic Cells (%) [12]: 29% | Population Normal (%) [12]: 85% | Population Pyknosed Nuclei (%) [12]: 12% | Population Tubulin-Different-Phenotype (%) [12]: 57% | Total Cell Count [12]: 325
